assay: Toxicity liver stage against HepG2, at 10uM; format: cell-based; parameters: test concentration 10 uM, cell line HepG2-A16-CD81EGFP; conditions: human, HepG2-A16-CD81EGFP cells; read-out: INHIBITION
Method in brief: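 Uninfected HepG2-A16-CD81EGFP cells, 3 × 10^3 per well, 1536-well, plated on prespotted compound at 10 μM final, parasite-free screening media added to match infected plates; puromycin 10 μM positive, DMSO 0.5% negative; run in parallel with 48 h PbLuc assay at 37 °C, 5% CO2; viability by CellTiter-Glo luminescence, normalized to controls.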

SMILES | cytotoxicity at 10 µM [%]
Cc1c(C)n2c(SCC(=O)N3CCCC3)nnc2[nH]c1=O | 2.4
N#Cc1c2n(c3c(=O)[nH]cnc13)CCCC2 | 2.45
CN1C[C@@H](NC(=O)CC(C)(C)C)C[C@H]1c1nc(-c2cnccn2)no1 | 3.08
CN(Cc1ccccc1)C(=O)Cn1nc(N2CCSCC2)ccc1=O | 0.585
COCCNC(=O)C1CC(=O)N(c2n[nH]c3cccc(F)c23)C1 (stereo unspecified) | 3.23
O=C(O)c1ccc(N2CCC(Cc3ccccc3)CC2)nn1 | -6.14
CC(=O)NCC(Cc1cccc(F)c1)n1cccc1 (stereo unspecified) | -5.36
Cn1nnn(-c2ccc(NS(=O)(=O)c3ccc(F)c(Cl)c3)cc2)c1=O | -4.57
O=C(c1nnn(-c2ccc(F)cc2)n1)N1CCC(O)CC1 | 5.86
O=C(c1nnn(-c2ccc(Cl)cc2)n1)N(CCO)Cc1ccccc1 | -1.9
O=C(c1cnccn1)N1CC(S(=O)(=O)c2ccc(Cl)cc2)C1 | -2.3
Cc1nc(N2CCCC2)nc2c1CCN(C(=O)N1CCCC1)CC2 | 1.82
COc1cccc(N2CC3(CCN(c4cnccn4)C3)CC2=O)c1 (stereo unspecified) | 0.0227
CN(C)C(=O)c1ccn(-c2ccc3ccccn23)n1 | 6.98
C1CC(CN2C[C@@H]3C[C@@H](c4nnc(C5CC5)o4)O[C@@H]3C2)C1 | 14.9
CCOc1cccc(CNc2ccccc2Cl)c1O | -2.52
Cn1cccc1CNC(=O)CCCc1nnc2ccccn12 | -5.77
O=C(NCCc1ccccc1)C1CCCN(c2ccc3nncn3n2)C1 (stereo unspecified) | 25.9
O=C(O)c1cc2c(nc1O)CC(c1cccc(Cl)c1)CC2=O (stereo unspecified) | 9.56
COc1cccc2c1ccn2CCC(=O)N1CCCC(C(=O)O)C1 (stereo unspecified) | 2.11
CNc1nc2c(s1)C(c1cccc(F)c1F)CC(=O)N2 (stereo unspecified) | -2.15
CC(C)n1cc(N2CC(C(=O)N3CCC(C(N)=O)CC3)CC2=O)cn1 (stereo unspecified) | -4.51
COCCCNC(=O)c1cc(C(C)C)nc(N2CCCC2)n1 | 6.5

SMILES | cytotoxicity at 10 µM [%]
Cc1nc(C(=O)N2CCOC(Cc3ccc(F)cc3)C2)co1 (stereo unspecified) | -1.39
Fc1ccccc1CN1CCC(c2noc(-c3ccccn3)n2)CC1 | -1.39
COc1cccc(-c2ccnc(C3CCNCC3)c2)c1 | 56.4
O=c1c(Cc2ccccc2)c(O)ccn1Cc1cccs1 | 10.2
O=C(COC1CCCCC1)Nc1ccn(Cc2cccnc2)n1 | 5.17
CCN(CC(=O)Nc1cc(C(C)(C)C)no1)Cc1ccc(Cl)s1 | 6.13
CC(C)N1C(=O)CN(CCCO)CC1(C)C | 2.04
CCc1ccc(C(NC(=O)CCS(C)(=O)=O)C(C)(C)C)o1 (stereo unspecified) | -3.58
Cc1nc2cc(F)cc(C(=O)N3CCN(CCO)CC3)c2nc1C | -3.31
Clc1cncc(N2CCN(Cc3ccon3)CC2)n1 | 6.94
Cc1nc(CN2CCc3ccc(S(N)(=O)=O)cc32)oc1C | 2.63
CN(CCOCC1CC1)C(=O)Nc1ccc(C#N)c(Cl)c1 | -11.1
CCc1ccc(C(=O)N2CCCCC2CNS(C)(=O)=O)o1 (stereo unspecified) | -0.95
COc1ccc(Cl)cc1CCNC(=O)NCc1ccncc1 | 2.53
Cc1cc(C[S+]([O-])Cc2ccccc2C)no1 (stereo unspecified) | 9.13
Cc1nnc(-c2ccc(C(=O)Nc3ccnc(N(C)C)n3)cc2)o1 | -1.01
CCC(C)(NCC(=O)OC)c1nccs1 (stereo unspecified) | -12.7
Cc1cc(NC(=O)[C@H]2CCCCN2C(=O)OC(C)(C)C)no1 | -1.48
Cc1cc(C)c2c(OCC(=O)NCC(O)C(F)(F)F)nn(C)c2n1 (stereo unspecified) | 1.3
COc1ccccc1CCNC(=O)NC(C)COCC(F)(F)F (stereo unspecified) | 8.91
CCOc1cccnc1C(=O)N1CC=C(c2ccc(O)cc2)CC1 | -1.66
CC(C)C(C)(O)CNc1cccc(F)c1C#N (stereo unspecified) | -8.87
Cc1cccc(-c2c[nH]c(C3CCCN3C(=O)Cn3cc(C)cn3)n2)c1 (stereo unspecified) | 4.56

SMILES | cytotoxicity at 10 µM [%]
COc1ccc(N(Cc2ccco2)C(=O)COC(C)C)cc1F | -1.63
O=C(c1cc[nH]n1)N(Cc1ccc(F)cc1)CC1CC1 | -10.8
OCCn1nnnc1Cc1ccc(Br)cc1 | 1.54
CNS(=O)(=O)CCCN1CCCN(Cc2ccccc2)CC1C (stereo unspecified) | 9.77
CNS(=O)(=O)c1csc(C(=O)NCc2sccc2C)c1 | 4.63
O=C(Nc1ccccc1OC(F)(F)F)C1CCS(=O)(=O)C1 (stereo unspecified) | 10.8
COc1cccc2c1CCN(C(=O)NCCc1nccn1C)C2 | 2.38
Cc1ccc(C(CNCC2CC2)N2CCOCC2)s1 (stereo unspecified) | -13.7
c1ccc(OCCN2CCCC(c3noc(C4CC4)n3)C2)cc1 (stereo unspecified) | 2.58
N#Cc1ccnc(N2CCN(Cc3cccc(F)c3)CC2)c1 | 0.795
CCOc1cccc(C(C)NC(=O)N2CCC(C(N)=O)CC2)c1 (stereo unspecified) | -2.95
COc1ccc(NC(=O)NC(C)(C)c2noc(C)n2)cc1 | -3.42
CN(Cc1cnn(C)c1)C(=O)NC1CCS(=O)(=O)C1 (stereo unspecified) | -14.4
CCN1CCNC(=O)C12CCN(C(=O)Cc1ccsc1)CC2 | -3.31
Cc1cc(C)c(C(=O)N2CCN(c3ncccc3C#N)CC2)c(=O)[nH]1 | -3.28
CCCOCCN1CCN(c2ncnc3[nH]ccc23)CC1 | -6.67
O=C(c1ccc2ccccc2c1)C1CCCN(C(=O)Cn2cnnn2)C1 (stereo unspecified) | 1.54
CCC1(C(=O)O)CCCN(CCOCc2ccccc2)C1 (stereo unspecified) | 7.33
Cn1ccnc1-c1cn(CCCc2nnc(N)s2)nn1 | 10
O=C1CCC2(CCN(Cc3cscn3)CC2)CN1CC1CCCO1 (stereo unspecified) | -5.5
COCC(=O)N(Cc1cccnc1)CC1CCN(C2CCCC2)CC1 | 1.49
O=C(O)[C@@H]1CN(C(=O)CCN2CCCCC2)C[C@H]1c1ccccc1 | 1.25
CC(=O)N1CCCC(C(=O)NCCc2csc(-c3ccncc3)n2)C1 (stereo unspecified) | 5.12

SMILES | cytotoxicity at 10 µM [%]
CCCn1cnnc1CNC(=O)CC1C(=O)NCCN1CC=C(C)C (stereo unspecified) | 6.64
CCCn1cc(-c2cc(-c3ccoc3)c(C#N)c(N)n2)c(C)n1 | 5.48
Fc1ccc(C2(c3noc(CCN4CCCCO4)n3)CCOC2)cc1 (stereo unspecified) | -1.54
CCCc1nc(C)cc(N2CCC3(CCC(=O)N(C4CC4)C3)CC2)n1 | -5.31
Cc1cc(-c2cccc(-c3ccn(CCCO)n3)c2)nc(N(C)C)n1 | -5.42
Cc1nncn1CCN1C(=O)CC2(CCCC2)CC1=O | -0.745
CC1=NOC(C(=O)N2CCC(O)(c3ccc4nc(C)ccc4c3)CC2)C1 (stereo unspecified) | 2.12
O[C@H]1CN(c2nc(-c3ccccc3)no2)C[C@@H]1N1CCOCC1 | -20.8
O=C(NCc1cc(O)ncn1)C1CCOc2ccccc2C1 (stereo unspecified) | -6.01
O=C1CN(c2ccc(CNC(=O)NCc3ccoc3)cc2)CCN1 | -1.28
Cc1cnn(C2CCCN(C(=O)c3ccc(NC4CC4)nc3)C2)c1 (stereo unspecified) | -19.6
Cc1csc(CNC(=O)N2CCCC(c3nncn3C)C2)n1 (stereo unspecified) | -18.3
CC(C(=O)NCCCN1CCOCC1)n1cncn1 (stereo unspecified) | 1.4
COc1ccc(NC(=O)CCn2nc(-c3cccs3)oc2=O)cc1OC | -9.37
CCCNC(=O)CN1CCC(NC(=O)c2cc(CC)ccc2O)CC1 | 1.93
Cc1ccoc1C(=O)NCc1ccnc(OCC(F)(F)F)c1 | -7.8
CCN(CC)C(=O)Cn1ccc2cc(NC(=O)NC3CC3)ccc21 | -9.01
CC(NC(=O)NCCCc1n[nH]c(N)c1C#N)c1ccc(F)c(F)c1 (stereo unspecified) | -10.2
CCN1CCN(c2ccc(CNC(=O)c3sccc3C)cn2)CC1 | -17.8
CCc1n[nH]c(C2CN(C(=O)CCn3ccccc3=O)CCO2)n1 (stereo unspecified) | 0.00528
CN(C)c1ccc(CNC(=O)NCCc2ccccn2)cn1 | -4.66
CCn1cc(NC(=O)NCCc2ccc3c(c2)OCO3)cn1 | 2.04
COc1ncccc1C(=O)N1CCCC1c1c(C)nn(C)c1Cl (stereo unspecified) | -9.35

SMILES | cytotoxicity at 10 µM [%]
Cc1cc(C(=O)N2CCCC(n3cncn3)C2)on1 (stereo unspecified) | -22.5
NC(=O)C1CCCN1c1cc(N2CCc3ccccc3C2)ncn1 (stereo unspecified) | -0.918
Cc1nc(CN2CCCN(C(=O)C3(C#N)CCCCC3)CC2)cs1 | -9.98
O=C(c1cccn2ccnc12)N1CCCN(c2cccnn2)CC1 | 1.68
O=C(NC1CC1)[C@H]1CN(Cc2ccc3c(c2)OCO3)C[C@H]2OCC[C@@H]12 | 3.56
C[C@H]1C(=O)NC[C@H]2CN(CCc3ccccc3)C[C@H]21 | 2.64
O=S(=O)(C1CC1)N1CCO[C@@H]2CN(Cc3cccs3)C[C@@H]2C1 | -154
O=C1COC2(CCN(c3ccccn3)CC2)CN1 | 9.52
CS(=O)(=O)N1CC[C@]2(C[C@H](Oc3ccccn3)CO2)C1 | -116
CCc1cnc(N2CC[C@H]3[C@@H]2CCC(=O)N3c2cccnc2)nc1 | 10.4
Cc1noc([C@@H]2C[C@@H]3CCN(CC4CCOCC4)C[C@H]3O2)n1 | -130
CC(C)Nc1nc(O)cc(C2CC(=O)N(Cc3ccccn3)C2)n1 (stereo unspecified) | -16.9
c1ccc(CO[C@@H]2C[C@H]3CN(c4ncccn4)CCN3C2)cc1 | 0.472
CCc1cnc(N2CC[C@@H]3CN(CCC(C)C)S(=O)(=O)[C@@H]3CC2)nc1 | 2.38
Cc1ccc(N[C@@H]2CN(Cc3cc(C)on3)C[C@@H]3CCCO[C@@H]32)nn1 | -0.113
Fc1cnc(N2CCCn3c(nnc3Cn3cccc3)C2)nc1 | -134
CCN(C)S(=O)(=O)N1C[C@H]2CC[C@@H](C1)N(Cc1cscn1)C2=O | 11
O=c1c2c[nH]c(N3CCCCC3)nc-2cn1-c1ccc2c(c1)OCO2 | 15
O=C(c1c[nH]c(=O)c(Cl)c1)N1C[C@H]2CC[C@@H](C1)N(Cc1ccccc1)C2 | -14.5

— ChEMBL document CHEMBL4513216, “Probing the Open Global Health Chemical Diversity Library for Multistage-Active Starting Points for Next-Generation Antimalarials” (ACS Infect Dis, 2020)
